In the library only some 4.1% were active in any assay of this set; here they are far more common.
STAT1 activator: activators of IFN-gamma induced STAT1 signaling | hit rate 2.6% among 200,000 | NIH 3T3 STAT1-luciferase reporter, luminescence; 100% = IFN-gamma alone, no compound | activation (% of control), % at 5.5 µM;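 active = activation above the screen-wide mean activation plus 3 SD, cut at about 130% in these data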
APP 5'UTR act: activates APP 5'UTR luciferase reporter; SH-SY5Y APP 5'UTR luciferase reporter, luminescence; zero percent = DMSO vehicle wells; activation, % at 2 µM; hit rate 1% among 190,000;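 active = activation above a set limit, based on mean plus 3 SD of controls, cut at about 140% in these data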
FLuc inhib CS: inhibits firefly luciferase, flagging false hits in luciferase inhibition screens; inhibition, % at 10 µM; hit rate 1.5% among 200,000; ATPLite firefly luciferase biochemical luminescence, 10 min;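 active = inhibition above about 50% when tested at 10 µM, limit read from the data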
Target sequence (P08659 whole entry, looked up): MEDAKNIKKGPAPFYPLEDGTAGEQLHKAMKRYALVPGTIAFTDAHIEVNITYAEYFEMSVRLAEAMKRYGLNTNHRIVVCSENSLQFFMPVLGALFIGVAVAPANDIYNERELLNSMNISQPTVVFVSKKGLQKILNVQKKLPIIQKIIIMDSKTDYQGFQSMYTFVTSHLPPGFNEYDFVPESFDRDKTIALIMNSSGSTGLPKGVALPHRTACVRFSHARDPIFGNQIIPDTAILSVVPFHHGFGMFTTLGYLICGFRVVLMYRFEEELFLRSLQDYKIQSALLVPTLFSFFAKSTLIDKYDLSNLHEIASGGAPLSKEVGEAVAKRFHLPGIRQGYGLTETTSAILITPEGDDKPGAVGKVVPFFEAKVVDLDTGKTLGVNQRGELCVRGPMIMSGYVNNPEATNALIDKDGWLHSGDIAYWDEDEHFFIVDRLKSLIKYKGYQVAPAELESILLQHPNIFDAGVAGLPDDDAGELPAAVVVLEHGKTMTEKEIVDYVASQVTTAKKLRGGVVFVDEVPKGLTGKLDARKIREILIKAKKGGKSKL
NF-kB expr up: raises NF-kB expression in human neuronal cells; NF-kB reporter expression; stronger effect = higher value; fold change at 12.5 µM; hit rate 1.6% among 190,000; AID 1239; in the data active = fold change above about 3.3
FLuc act counter: firefly luciferase counter-screen for stimulation assays. P08659. ATPlite luciferase biochemical, luminescence, 10 min; 0 = ATP-free wells, 1 = DMSO control. 200,000 tested, under 10 active. activation factor at 10 µM;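 active = luciferase activation factor, scaled between plate controls, of at least 2 with compound at 10 µM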
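Assay system – cell-free luciferase reagent · Medium – PBS-based ATP solution · Dosing – test compounds dosed from 2 mM stocks in 100% DMSO · Timing – 10 min, room temperature · Technique – light output (luminescence) · Measure – luminescence gain marking luciferase activators · Controls – No-ATP low control, compound-free enzyme-plus-ATP high control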
Of the large screens only hits and unclear results are named; the others gave an inactive call.

CCOc1ccc(N2C(=O)C3ON(c4ccccc4)C(c4cccs4)C3C2=O)cc1 (stereo not drawn)	none
O=C(Nc1nc2ccccc2[nH]1)c1ccc(Br)o1	STAT1 activator 144, FLuc inhib CS 73, NF-kB expr up 3.6
O=C1c2ccccc2CN1CCSC(=S)N1CCOCC1	STAT1 activator 130.5
CCN1CCN(c2ccc(NC(=O)c3ccccc3F)cc2Cl)CC1	STAT1 activator 132
O=C(Nc1ncccn1)c1ccc([N+](=O)[O-])cc1	none
CN(C)c1ccc(NC(=O)c2ccc([N+](=O)[O-])cc2Cl)cc1	STAT1 activator 145
Cc1ccc(OCc2csc(N)n2)cc1	STAT1 activator 130.6
COc1ccc(-c2c[n+]3c4n2CCCCC4=C(c2ccccc2)C3)cc1	none
CN(C)C(=S)SCC(=O)Nc1ccc(Cl)cc1Cl	none
O=C(N/N=C/c1cccc(F)c1)NC1CCCCC1	none
Cc1ccccc1C(=O)NNC(=O)c1ccc(F)cc1	none
CSc1ccccc1C(=O)Nc1nc2ccccc2[nH]1	none
Cc1ccc(NC(=O)c2cc(-c3ccco3)on2)cc1C	STAT1 activator 131.5
Nc1ccc2oc(-c3cccc(Br)c3)nc2c1	STAT1 activator 146
CC(=O)N1CCC(=NNc2nc3ccccc3s2)CC1	STAT1 activator 136
Cc1ccc(C(=O)O/N=C(\N)c2cccnc2)cc1[N+](=O)[O-]	FLuc inhib CS 74.6
CCOc1ccc(S(=O)(=O)NC(Cc2cnc[nH]2)C(=O)O)cc1 (stereo not drawn)	none
Nc1nc(COc2ccc(Cl)cc2)cs1	STAT1 activator 136.6
CCCc1cc(C(=O)Nc2ccc(F)cc2F)no1	STAT1 activator 130
CSc1nc2sc3c(c2c2nncn12)CCC3	none
C(=C/c1ccnc2nc(SC/C=C/c3ccccc3)nn12)/c1ccccc1	none
Cc1ccccc1-c1noc(-c2cccs2)n1	STAT1 activator 142.7
CN1CCN(c2ccc(NC(=O)c3ccc4c(c3)OCCO4)cc2)CC1	STAT1 activator 132, APP 5'UTR act 141
COc1ccc(N=Cc2nc(-c3ccccc3)oc2OC(=O)c2ccccc2)cc1	STAT1 activator 132.4
Cc1cc(-c2nc3ncccc3o2)ccc1N	STAT1 activator 138.6
O=[N+]([O-])c1ccc2sc(SCc3nc4ccccn4c3Br)nc2c1	none
COc1ccc(NC(=O)CS(=O)(=O)c2cn(CC(=O)N3CCOCC3)c3ccccc23)cc1	none
c1cnc(SCCOc2ccc3c(c2)CCC3)nc1	STAT1 activator 149.8, NF-kB expr up 7.18 (no result: APP 5'UTR act)
O=C(CSc1nnc(Cn2c(=O)sc3ccccc32)n1-c1ccccc1)Nc1nccs1	none
Cc1ccc2c(c1)N(CC(=O)N1CCN(c3nc4ccccc4s3)CC1)C(=O)C(C)O2 (stereo not drawn)	none
O=C(Cc1ccccc1[N+](=O)[O-])NCc1ccc(Cl)cc1Cl	STAT1 activator 131, FLuc inhib CS 59, NF-kB expr up 4.4
O=[N+]([O-])c1ccc(C2CN=C(Nc3ccccc3)S2)cc1 (stereo not drawn)	none
Cc1ccc(Nc2cc(C)nn2-c2nc(C)cc(C)n2)cc1	none
CC(C)(O)c1cc(=O)sc2nc3ccccc3n12	STAT1 activator 134, NF-kB expr up 3.6
COCc1cc(C)nc(SCc2nc3ccccc3c(=O)[nH]2)c1C#N	none
COc1ccc(C(=O)NCCC2=CCCCC2)cc1	STAT1 activator 138, APP 5'UTR act 154, FLuc inhib CS 50, NF-kB expr up 3.4
Cn1c(=O)c(C(=O)Nc2ccccn2)c(O)c2ccccc21	FLuc inhib CS 66.8, NF-kB expr up 4.47
Cc1ccc(-c2nc3ccc(C(=O)O)cc3nc2-c2ccc(C)cc2)cc1	none
O=C(NNc1cccc(Cl)n1)Nc1cccc(Cl)c1	none
Cc1cc(C(=O)NCCC2=CCCCC2)ccc1[N+](=O)[O-]	STAT1 activator 133
O=C1CC(c2ccccc2)CC(O)=C1C=NCc1ccccc1 (stereo not drawn)	none
c1ccc2c(Cn3nnc4ccccc43)cccc2c1	none
Cc1ccccc1-c1nnc(-c2cccs2)o1	STAT1 activator 144.2
CCSc1nc2c([nH]c3ccccc32)c(=O)n1C	none
Cc1cccc(C)c1NC(=O)C(c1ccc(Cl)cc1Cl)N1CCCCC1 (stereo not drawn)	none
O=C(NC1CCCCC1)C(c1ccccc1)N(C(=O)Cc1ccsc1)c1ccccc1 (stereo not drawn)	none
Cc1cc(=O)n2[nH]c(-c3ccc(F)cc3)cc2n1	none
Cc1noc(/C=C/Nc2ccc(F)cc2F)c1[N+](=O)[O-]	STAT1 activator 146.6, APP 5'UTR act 173.0, NF-kB expr up 6.93
c1ccc2c(NCCCN3CCOCC3)c3ccccc3nc2c1	STAT1 activator 180
COc1ccc(C(=O)Nn2c(SCC(=O)NCc3ccccc3)nc3ccccc3c2=O)cc1	none
COc1ccc(C(=O)Cc2ccc3c(c2)OCO3)c(O)c1	STAT1 activator 147.1
Cn1cccc1C1Nc2ccccc2NC2=C1C(=O)CC(C)(C)C2 (stereo not drawn)	APP 5'UTR act 138.9
O=[N+]([O-])c1ccc(C2=Nc3cc(Cl)ccc3OC2)cc1	none
O=C(Nc1ccccc1)N1CCc2ccccc2C1	none
CC(=O)c1ccc(N2Cc3ccccc3C2=NC(=O)c2cccs2)cc1	STAT1 activator 135
Cc1cc(/C=C(/C#N)C(=O)Nc2ccccc2)c(C)n1-c1cccnc1	STAT1 activator 149.7, FLuc inhib CS 50.3
COc1ccc(CC(=O)Nc2cccc(C(=O)Nc3cccc(C)c3)c2)cc1	none
Cc1ccc(S(=O)(=O)Nc2ccc(NC(=O)c3c(F)c(F)c(F)c(F)c3F)cc2)cc1	none
COc1cc(CNCc2c[nH]c3ccccc23)cc(OC)c1	none
CC1(C)Cc2nc3sc(C(=O)O)c(N)c3cc2CS1	none
COC(=O)c1ccccc1NC(=O)c1ccc(-c2ccc(Br)cc2)o1	STAT1 activator 138
c1ccc2nc(-c3nc4ccccc4[nH]3)ccc2c1	APP 5'UTR act 192, FLuc inhib CS 94, NF-kB expr up 4.2
CCCC(c1nnnn1C1CCCC1)N1CCN(c2ccccc2F)CC1 (stereo not drawn)	none
Cc1c(C(=O)OCCOC(C)C)[nH]c2c1C(=O)CC(c1ccco1)C2 (stereo not drawn)	NF-kB expr up 3.5
O=C(Nc1ccc(Br)cn1)c1cccc(-c2cc3ccccc3oc2=O)c1	STAT1 activator 144
O=C(Nc1ccncc1)c1cncc(Br)c1	none
COC(=O)C(C)N1C(=O)S/C(=C/c2cc(C)n(C(C)C)c2C)C1=O (stereo not drawn)	STAT1 activator 138.0, FLuc inhib CS 51.2
Cc1ccc(-n2c(SCC(=O)N3Cc4ccccc4CC3C(=O)O)nnc2-c2cccnc2)c(C)c1 (stereo not drawn)	none
Cc1ccnc2nc(C(=O)OCCOc3ccc(F)cc3)nn12	none
CCc1ccc2nc3nc(C)cc(C)c3c(N)c2c1	STAT1 activator 135.8
c1csc(-c2noc(COc3ccc4c(c3)CCCC4)n2)c1	STAT1 activator 132.1, NF-kB expr up 4.4
CC1CCC/C(=C\Nc2ccc(O)cc2)C1=O (stereo not drawn)	STAT1 activator 136
CN1C(=O)S/C(=C/c2cccnc2)C1=O	none
COC(=O)Nc1ccc2c(c1)OCO2	none
COc1ccc(CN=Cc2c(C(F)(F)F)[nH][nH]c2=O)cc1	none
